The source made the active and inactive calls. The calls are words filed in the database; no cut-off is given here.
Tests used:
Mus musculus [1] = assay: Toxicity in Balb/C mouse assessed as change in body weight at 10 to 40 mg/kg, ip administered thrice a week for 2 weeks measured 48 hrs after last dose; type: organism-based; design: dose 10-40 mg/kg, route intraperitoneal; details: in vivo
Procedure, shortened: (§1)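 Male Balb/c mice, 6–8 wk, n=4/group, received compound i.p. in PBS (10 ul/g) 3x/wk for 2 wk. Body weight was monitored throughout. At 48 h after the last dose, mice were anesthetized with isoflurane and bled by cardiac puncture. Serum AST, ALT, BUN, bilirubin, glucose and triglycerides were compared with the saline group. ALT rise below 2x normal was counted as absent.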

Mus musculus [2] = assay: Toxicity in Balb/C mouse assessed as change in serum AST levels at 10 to 40 mg/kg, ip administered thrice a week for 2 weeks measured 48 hrs after last dose; type: organism-based; design: dose 10-40 mg/kg, route intraperitoneal; details: in vivo; procedure, shortened: as §1
Mus musculus [3] = assay: Toxicity in Balb/C mouse assessed as change in serum ALT levels at 10 to 40 mg/kg, ip administered thrice a week for 2 weeks measured 48 hrs after last dose; type: organism-based; design: dose 10-40 mg/kg, route intraperitoneal; details: in vivo; procedure, shortened: as §1
Mus musculus [4] = assay: Toxicity in Balb/C mouse assessed as change in blood urea nitrogen levels at 10 to 40 mg/kg, ip administered thrice a week for 2 weeks measured 48 hrs after last dose; type: organism-based; design: dose 10-40 mg/kg, route intraperitoneal; details: in vivo; procedure, shortened: as §1
Mus musculus [5] = assay: Toxicity in Balb/C mouse assessed as change in serum bilirubin levels at 10 to 40 mg/kg, ip administered thrice a week for 2 weeks measured 48 hrs after last dose; type: organism-based; design: dose 10-40 mg/kg, route intraperitoneal; details: in vivo; procedure, shortened: as §1
Mus musculus [6] = assay: Toxicity in Balb/C mouse assessed as change in serum glucose levels at 10 to 40 mg/kg, ip administered thrice a week for 2 weeks measured 48 hrs after last dose; type: organism-based; design: dose 10-40 mg/kg, route intraperitoneal; details: in vivo; procedure, shortened: as §1
Mus musculus [7] = assay: Toxicity in Balb/C mouse assessed as change in serum triglyceride levels at 10 to 40 mg/kg, ip administered thrice a week for 2 weeks measured 48 hrs after last dose; type: organism-based; design: dose 10-40 mg/kg, route intraperitoneal; details: in vivo; procedure, shortened: as §1
Mus musculus [8] = assay: Toxicity in Balb/C mouse assessed as increase in spleen weight at 40 mg/kg, ip administered thrice a week for 2 weeks measured 48 hrs after last dose; type: organism-based; design: dose 40 mg/kg, route intraperitoneal; details: in vivo
Procedure, shortened: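 Male Balb/c mice, 6–8 wk, n=4/group, were dosed i.p. in PBS 3x/wk for 2 wk at 40 mg/kg. They were killed by cervical dislocation 48 h after the last dose. Spleen weight was taken at necropsy and compared with the saline-treated group.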

Mus musculus [9] = assay: Inhibition of PTEN expression in Balb/C mouse liver at 10 to 40 mg/kg, ip administered thrice a week for 2 weeks measured 48 hrs after last dose by Western blot analysis; type: functional, organism-based
Procedure, shortened: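 Male Balb/c mice, 6–8 wk, n=4/group, dosed i.p. in PBS 3x/wk for 2 wk and killed 48 h after the last dose. Tissue was homogenized in RIPA buffer with protease inhibitors, and protein was measured by Lowry assay. Lysates were run on 10% PAGE and blotted to PVDF. Blots were probed with rabbit anti-PTEN (1:1000) and HRP anti-rabbit (1:2500), with ECL detection.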

Mus musculus [10] = assay: Inhibition of PTEN expression in Balb/C mouse kidney assessed as upregulation of isoform lacking exon at 40 mg/kg, ip administered thrice a week for 2 weeks measured 48 hrs after last dose […]; type: functional; design: scale not given: the % may be the effect or the level left; details: route intraperitoneal
Mus musculus [11] = assay: Inhibition of PTEN expression in Balb/C mouse kidney assessed as reduction of full length transcript at 40 mg/kg, ip administered thrice a week for 2 weeks measured 48 hrs after last dose […]; type: functional; design: scale not given: the % may be the effect or the level left; details: route intraperitoneal
Mus musculus [12] = assay: Inhibition of PTEN expression in ip dosed Balb/C mouse white adipose tissue assessed as reduction of full length transcript administered thrice a week for 2 weeks measured 48 hrs after last dose […]; type: functional, organism-based
Mus musculus [13] = assay: Inhibition of PTEN expression in ip dosed Balb/C mouse white adipose tissue assessed as upregulation of isoform lacking exon administered thrice a week for 2 weeks measured 48 hrs after last dose […]; type: functional, organism-based
Mus musculus [14] = assay: Acute toxicity in Balb/C mouse assessed as change in body weight at 37 mg/kg, ip administered thrice a week for 2 weeks measured 48 hrs after last dose; type: organism-based; design: dose 37 mg/kg, route intraperitoneal; details: in vivo
Procedure, shortened: (§2)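 Male Balb/c mice aged 6–8 weeks, n=4 per group, dosed i.p. with compound suspended in PBS and filter sterilized, 10 ul/g body weight. Body weight tracked throughout the live phase. Under isoflurane anaesthesia, terminal cardiac-puncture bleed; serum taken for transaminases and other chemistries. Sacrifice by cervical dislocation 48 h after last dose, with liver and spleen weighed at necropsy. Kidneys examined by histopathology.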

Mus musculus [15] = assay: Acute toxicity in Balb/C mouse assessed as change in body weight at 25 mg/kg, ip administered BID for 5 days measured 48 hrs after last dose; type: organism-based; design: dose 25 mg/kg, route intraperitoneal; details: in vivo; procedure, shortened: as §2
Mus musculus [16] = assay: Acute toxicity in Balb/C mouse assessed as change in organ weight at 37 mg/kg, ip administered thrice a week for 2 weeks measured 48 hrs after last dose; type: organism-based; design: dose 37 mg/kg, route intraperitoneal; details: in vivo; procedure, shortened: as §2
Mus musculus [17] = assay: Acute toxicity in Balb/C mouse assessed as change in organ weight at 25 mg/kg, ip administered BID for 5 days measured 48 hrs after last dose; type: organism-based; design: dose 25 mg/kg, route intraperitoneal; details: in vivo; procedure, shortened: as §2
Mus musculus [18] = assay: Acute toxicity in Balb/C mouse assessed as change in serum chemistry at 37 mg/kg, ip administered thrice a week for 2 weeks measured 48 hrs after last dose; type: organism-based; design: dose 37 mg/kg, route intraperitoneal; details: in vivo; procedure, shortened: as §2
Mus musculus [19] = assay: Acute toxicity in Balb/C mouse assessed as change in serum chemistry at 25 mg/kg, ip administered BID for 5 days measured 48 hrs after last dose; type: organism-based; design: dose 25 mg/kg, route intraperitoneal; details: in vivo; procedure, shortened: as §2

`Cc1cn(CC(=O)N(CCNC(=O)CN(CCNC(=O)[C@H](CCCCN)N(CCNC(=O)[C@H](CCCCN)NC(=O)[C@H](CCCCN)NC(=O)[C@H](CCCCN)NC(=O)[C@H](CCCCN)NC(=O)[C@H](CCCCN)NC(=O)[C@H](CCCCN)NC(=O)[C@H](CCCCN)NC(=O)[C@@H](N)CCCCN)C(=O)Cn2cc(C)c(=O)[nH]c2=O)C(=O)Cn2ccc(N)nc2=O)CC(=O)NCCN(CC(=O)NCCN(CC(=O)NCCN(CC(=O)NCCN(CC(=O)NCCN(CC(=O)NCCN(CC(=O)NCCN(CC(=O)NCCN(CC(=O)NCCN(CC(=O)NCCN(CC(=O)NCCN(CC(=O)NCCN(CC(=O)NCCN(CC(=O)N[C@@H](CCCCN)C(N)=O)C(=O)Cn2cnc3c(N)ncnc32)C(=O)Cn2ccc(N)nc2=O)C(=O)Cn2cnc3c(N)ncnc32)C(=O)Cn2cc(C)c(=O)[nH]c2=O)C(=O)Cn2ccc(N)nc2=O)C(=O)Cn2cc(C)c(=O)[nH]c2=O)C(=O)Cn2cnc3c(N)ncnc32)C(=O)Cn2ccc(N)nc2=O)C(=O)Cn2cnc3c(N)ncnc32)C(=O)Cn2ccc(N)nc2=O)C(=O)Cn2cnc3c(=O)[nH]c(N)nc32)C(=O)Cn2cnc3c(N)ncnc32)C(=O)Cn2ccc(N)nc2=O)c(=O)[nH]c1=O` was tested, and the Activity (Mus musculus [1]) was “Non-toxic”, the Activity (Mus musculus [2]) was “Non-toxic” and the Activity (Mus musculus [3]) was “Non-toxic”. For the same molecule, the Activity (Mus musculus [4]) was “Non-toxic”, the Activity (Mus musculus [5]) was “Non-toxic” and the Activity (Mus musculus [6]) was “Non-toxic”. The Activity (Mus musculus [7]) was “Non-toxic”, the Activity (Mus musculus [8]) was 145% and the inhibition (Mus musculus [9]) was “inactive”. The Activity (Mus musculus [10]) was 185%, the Activity (Mus musculus [11]) was 70% and the Activity (Mus musculus [12]) was “Dose-dependent effect”. For the same molecule, the Activity (Mus musculus [13]) was “Dose-dependent effect”, the Activity (Mus musculus [14]) was “Non-toxic” and the Activity (Mus musculus [15]) was “Non-toxic”. For the same molecule, the Activity (Mus musculus [16]) was “Non-toxic”, the Activity (Mus musculus [17]) was “Non-toxic” and the Activity (Mus musculus [18]) was “Non-toxic”. The Activity (Mus musculus [19]) was “Non-toxic”.

Source: ChEMBL document CHEMBL1155469, “Peptide nucleic acids conjugated to short basic peptides show improved pharmacokinetics and antisense activity in adipose tissue” (J Med Chem, 2010)
